Shown are actives, neighbours in structure and some others; about 1.5% of the full set was active somewhere.
RAD54 inh: blocks human RAD54 Holliday junction branch migration; Q92698; FAM/BHQ fluorescence; inhibition, % at 10.4 µM; 360,000 compounds, 0.14% hits;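 active = mean normalized replicate activity at least 40 and at least half of replicates scoring 40 or more; inconclusive = only one of the two criteria met; inactive = mean below 40 and under half of replicates reaching 40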;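 note: 0% = median of neutral control wells and 100% = median of positive control wells; inhibitors cause a drop in the FAM fluorescence signal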
S100A4 MyoIIA: inhibitors of human S100A4 binding to myosin IIA peptide | P26447 | S100A4/TAMRA-MyoIIA peptide fluorescence polarization | inhibition, % at 10.7 µM | 360,000 compounds, 0.14% hits | AID 652163;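 active = mean inhibition of at least 70% across replicates, with every replicate also reaching that level; inconclusive = mean inhibition reaches 70% but some replicates fall short; inactive = mean inhibition below 70%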
Target sequence (P26447 whole entry, looked up): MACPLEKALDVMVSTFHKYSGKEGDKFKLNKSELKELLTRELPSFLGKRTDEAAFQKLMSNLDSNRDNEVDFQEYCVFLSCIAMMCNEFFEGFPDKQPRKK
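assay system = human S100A4 monomer with TAMRA-labelled myosin IIA peptide | also added = labelled myosin peptide probe, 5 nM | incubation = 5 min between mix addition and reading | control set = DMSO and TFP controls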
dFosB act-1: enhances mouse delta FosB homodimer DNA binding. P13346. purified delta FosB, TAMRA-CDK5 oligo fluorescence polarization; percent of positive-control signal above neutral wells. activation, % at 25 µM. 340,000 compounds, 0.99% hits. AID 493131;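 active = mean activation above about 17%, with every replicate also reaching it, limit read from the data, passing the limit was not always enough; inconclusive = only one of the two conditions met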
AF4-AF9 inh: blocks AF4 peptide binding to human AF9; P42568; inhibition, % at 10 µM; AID 651704; 350,000 compounds, 0.47% hits; AlphaScreen, biotin-AF4 peptide binding to FLAG-AF9;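 active = every replicate reaching a set inhibition limit, whatever the replicate mean, cut at about 25% in these data; inconclusive = mean inhibition reaches that limit but some replicates miss it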;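 note: 0% = plate neutral control median and 100% = total signal loss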
RAD52 anneal inh: inhibitors of human RAD52 DNA annealing. recombinant RAD52 DNA annealing, FRET fluorescence. P43351. 360,000 compounds, 0.46% hits. inhibition, % at 18.7 µM;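 active = every replicate showing at least 50% inhibition; inconclusive = mean inhibition at least 50% but not in every replicate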
Target sequence (P43351 whole entry, looked up): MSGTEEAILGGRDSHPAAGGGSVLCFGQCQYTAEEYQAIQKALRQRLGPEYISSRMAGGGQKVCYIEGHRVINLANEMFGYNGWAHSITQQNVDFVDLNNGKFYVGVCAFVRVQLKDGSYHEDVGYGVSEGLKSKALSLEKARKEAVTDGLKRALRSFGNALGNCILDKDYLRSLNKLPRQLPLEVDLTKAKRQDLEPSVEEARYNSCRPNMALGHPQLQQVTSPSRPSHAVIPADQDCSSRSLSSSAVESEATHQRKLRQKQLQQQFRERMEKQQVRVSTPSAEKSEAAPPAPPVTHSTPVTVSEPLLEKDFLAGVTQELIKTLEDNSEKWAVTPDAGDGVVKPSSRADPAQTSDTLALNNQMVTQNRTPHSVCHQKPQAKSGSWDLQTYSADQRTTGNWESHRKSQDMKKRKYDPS
dFosB act-2: enhances mouse delta FosB homodimer binding to DNA; shares compounds with dFosB act-1; purified delta FosB, TAMRA-CDK5 oligo fluorescence polarization; normalised: neutral wells 0, positive control 100; activation, % at 24.9 µM; 2,400 tested, under 10 active;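 active = highest replicate activation at or above 34% and every replicate reaching that threshold; inconclusive = meets only one of the two criteria; inactive = meets neither criterion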;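 note: higher polarization means more probe DNA bound by delta FosB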
Numbers without * were called inactive; i = inactive; u = inconclusive; x = not tested or not shown.

SMILES | RAD54 inh | S100A4 MyoIIA | dFosB act-1 | AF4-AF9 inh | RAD52 anneal inh | dFosB act-2
Cc1ccccc1N(C(=O)c1snc(C(N)=O)c1N)C(C(=O)NCc1ccccc1)c1ccc(O)cc1 (stereo unspecified) | 7 | -8 | 41* | -1 | -11 | 5
COc1ccc(S(=O)(=O)Nc2ccc3c(c2)C(=O)N([C@H](C)CO)C[C@@H](C)[C@@H](CN(C)C(=O)CCC(F)(F)F)OCCCC[C@H](C)O3)cc1 | 2 | -5 | x | -2 | 17 | x
O=C(Nc1nc(-c2ccccc2Cl)cs1)c1cccnc1 | 8 | x | 29* | x | x | 5
COc1ccc(CCC(=O)Nc2ccc(-c3noc(-c4ccc(OC)c(OC)c4)n3)cc2)cc1 | 3 | x | 29* | x | x | 3
COc1cc(NC(=O)c2ccccc2)c(OC)cc1NC(=O)Cc1ccc(Br)cc1 | 6 | 2 | 21* | 1 | -9 | 8
CC(=O)c1cccc(Nc2cc(C)nc3ccccc23)c1 | 21 | -10 | -11 | -11 | 9 | x
C[C@H](NC(=O)C[C@@H]1C[C@H]2c3cc(NC(=O)C4CCC4)ccc3O[C@H]2[C@@H](CO)O1)c1ccccc1 | -7 | -9 | x | -1 | 3 | x
Cc1cc(C)c2nc(-c3ccccn3)cc(C(=O)NCc3ccc(S(N)(=O)=O)cc3)c2c1 | x | 2 | 65* | 1 | -23 | -1
Nc1c(N(CCC2=CCCCC2)C(=O)COc2ccc(F)cc2Cl)c(=O)[nH]c(=O)n1Cc1ccccc1 | -8 | -1 | 29* | -1 | -15 | 1
O=C(c1cc2ccccc2o1)N1CCN(S(=O)(=O)c2ccc(F)c(F)c2F)CC1 | -3 | 2 | 33* | -1 | -1 | -1
C[C@H]1CN([C@@H](C)CO)C(=O)c2cc(NC(=O)CCCCCC(=O)Nc3ccccc3N)ccc2O[C@H]1CN(C)S(=O)(=O)c1cn(C)cn1 | 1 | -6 | x | -3 | -16 | x
COc1ccc(S(=O)(=O)N(C)C[C@H]2OCCCC[C@H](C)Oc3ccc(NC(=O)c4ccncc4)cc3C(=O)N([C@@H](C)CO)C[C@H]2C)cc1 | -3 | 1 | x | -1 | 4 | x
CCOC(=O)CSc1nc(C)cc(C)n1 | -3 | x | 16* | x | x | 0
COc1ccc([N+](=O)[O-])cc1NC(=O)c1ccc(Br)s1 | -5 | -8 | 59* | 0 | -6 | 4
N/C(=N\OC(=O)COc1ccc(Cl)cc1)c1cccnc1 | 0 | 5 | -1 | -3 | 4 | x
O=C(C[C@H]1C[C@H]2c3cc(NC(=O)Nc4ccc(C(F)(F)F)cc4)ccc3O[C@H]2[C@H](CO)O1)NCCc1ccccc1 | -10 | -8 | x | -2 | 0 | x
O=C(c1ccc(NC(=S)NCc2ccc(Cl)cc2)cc1)N1CCCCC1 | -5 | -4 | 30* | -2 | -7 | 1
Cc1ccc(-c2nnc(NCc3nc4ccccc4[nH]3)c3ccccc23)cc1S(=O)(=O)N1CCOCC1 | 3 | x | 56* | x | x | 0
C[C@@H]1CN([C@H](C)CO)C(=O)c2c(c3ccccc3n2C)-c2ccccc2CO[C@H]1CN(C)C(=O)c1ccc(F)cc1 | 6 | -31 | x | 1 | 0 | x
CCNC(=O)[C@@H]1[C@@H](CO)[C@@H]2Cn3c(ccc(-c4ccccc4F)c3=O)[C@H]1N2CC | 1 | 6 | x | -1 | -5 | x
O=C(Nc1ccc2c(c1)[C@@H]1C[C@@H](CC(=O)N3CCCCC3)O[C@@H](CO)[C@@H]1O2)c1ccc2c(c1)OCO2 | 2 | 6 | x | -2 | 0 | x
CCOc1ccc(-n2nnc3c(=O)n(CC(=O)NCc4ccco4)cnc32)cc1 | 3 | 6 | 22* | -4 | -19 | 4
O=C(Nc1ccc(Br)cc1)c1cc(-c2ccc3c(c2)OCO3)on1 | 5 | -5 | 25* | -1 | -6 | 0
CN(C)S(=O)(=O)c1ccc2oc(SCC(=O)c3c(N)n(C4CC4)c(=O)[nH]c3=O)nc2c1 | 2 | 2 | 20* | 0 | -9 | 5
C=CCN(C(=O)COc1ccccc1)c1nnc(-c2ccncc2)s1 | 2 | x | 22* | x | x | 1
SMILES | RAD54 inh | S100A4 MyoIIA | dFosB act-1 | AF4-AF9 inh | RAD52 anneal inh | dFosB act-2
COc1ccc2c(c1)CCc1c(C(=O)Nc3ccn(Cc4ccc(C)cc4)n3)noc1-2 | -5 | -5 | 28* | 0 | -8 | -4
O=C(N/N=C/c1ccc(F)cc1)c1cc(-c2ccc3c(c2)OCO3)n[nH]1 | 8 | -2 | 29* | 1 | -11 | -2
C[C@H](O)C#Cc1cnc2c(c1)C(=O)N([C@@H](C)CO)C[C@@H](C)[C@@H](CN(C)Cc1ccccn1)O2 | -4 | -1 | x | -4 | -3 | x
COc1ccc(-n2c(=O)c3c4c(sc3n(CC(N)=O)c2=O)CCCCC4)cc1 | x | -5 | 30* | -3 | -9 | -1
CCOc1ccccc1CNC(=O)C1CCN(c2nnc(C)c3c(C)n(-c4ccc(C)cc4)nc23)CC1 | 1 | -6 | 85* | 1 | -52 | 5
CSc1ccccc1NC(=O)Nc1cccc(Cl)c1Cl | -5 | x | 26* | x | x | 0
C[C@H]1CN([C@@H](C)CO)C(=O)c2cc(NS(=O)(=O)c3ccc(F)cc3)ccc2O[C@@H]1CN(C)C | -5 | 0 | x | 0 | 2 | x
Cc1ccc(Cn2c(=N)n(CC(=O)c3ccccc3)c3ccccc32)cc1 | x | -5 | 30* | 8 | 24 | 8
O=C(Nc1cccc(-n2cnnn2)c1)c1cc2ccccc2o1 | -4 | -4 | 37* | -2 | -6 | 6
CCN1/C(=C\C=C(C(C)=O)C(C)=O)Sc2ccccc21 | x | -21 | -12 | 6 | -242 | x
C[C@@H]1CN([C@H](C)CO)S(=O)(=O)c2ccc(-c3ccccc3)cc2O[C@@H]1CN(C)Cc1cccc(F)c1 | -14 | 2 | x | 3 | 15 | x
Cc1ccc(N2CC(=O)Nc3c(oc4nc(-c5ccccc5)cc(C)c34)C2=O)cc1 | x | -12 | 24* | 0 | -6 | 1
O=S(=O)(N[C@@H]1CC[C@H](CCn2cc(-c3cccnc3)nn2)O[C@@H]1CO)c1ccc(Cl)cc1 | -13 | -4 | x | 10 | -13 | x
COc1ccc2c3c([nH]c2c1)[C@@H](CO)N(C)CC31CN(S(=O)(=O)c2cn(C)cn2)C1 | x | -27 | x | 1 | -13 | x
O=C(c1ccc(F)cc1)n1c(NCc2ccccc2)n[nH]c1=S | 1 | 0 | 35* | -3 | 0 | -2
COc1ccc(S(=O)(=O)N[C@H]2CC[C@H](CCNC(=O)Cc3ccccn3)O[C@H]2CO)cc1 | x | x | x | -1 | x | x
Cc1ccccc1-c1cnc2c(c1)C(=O)N([C@@H](C)CO)C[C@H](C)[C@@H](CN(C)CC1CCCCC1)O2 | 9 | 11 | x | 0 | 27 | x
